Tests used:
Type in all cases: ADME, organism-based
[1] = organism: Rattus norvegicus; assay: Ratio of distribution of the [131I]-labeled compound at 5 min in rat brain over uptake in blood
In short: (§1)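 Male Sprague-Dawley rats (200–300 g, fed ad libitum), ether-anesthetized, got a tail-vein bolus of 0.2 mL saline containing 10–20 μCi 131I compound and were decapitated at the stated time. Organs were weighed and gamma-counted against a serially diluted external standard. Organ/blood ratio was calculated from % dose per gram of organ. Animal numbers per time point were 1–4.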

[2] = organism: Rattus norvegicus; assay: The distribution of the 131 I-labeled compound at 5 min was evaluated in rat heart as Percent of injected dose per gram in the organ; settings: in vivo
In short: (§2)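 Male Sprague-Dawley rats (200–300 g, free access to food and water), lightly ether-anesthetized and restrained, received a 0.2 mL saline tail-vein bolus of 10–20 μCi 131I-labeled compound. They were decapitated at the stated time, and organs were excised, weighed and gamma-counted. Percent injected dose was determined against a calibrated external standard made by serial dilution of the injectate. n = 1–4 rats.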

[3] = organism: Rattus norvegicus; assay: The distribution of the 131 I-labeled compound at 30 min was evaluated in rat blood as Percent of injected dose per gram in the organ; settings: in vivo, 0.5 h; in short: as §2
[4] = organism: Rattus norvegicus; assay: The distribution of the 131 I-labeled compound at 30 min was evaluated in rat liver as Percent of injected dose per gram in the organ; settings: in vivo, 0.5 h; in short: as §2
[5] = organism: Rattus norvegicus; assay: Ratio of distribution of the [131I]-labeled compound at 5 min in rat heart over uptake in blood; settings: other tissue; in short: as §1
[6] = organism: Rattus norvegicus; assay: The distribution of the 131 I-labeled compound at 30 min was evaluated in rat brain as Percent of injected dose per gram in the organ; settings: in vivo, 0.5 h; in short: as §2
[7] = organism: Rattus norvegicus; assay: The distribution of the 131 I-labeled compound at 30 min was evaluated in rat brain as Percent of injected dose in the total organ; settings: in vivo, 0.5 h; in short: as §2
[8] = organism: Rattus norvegicus; assay: Ratio of distribution of the [131I]-labeled compound at 5 min in rat liver over uptake in blood; settings: other tissue; in short: as §1
[9] = organism: Rattus norvegicus; assay: The distribution of the 131 I-labeled compound at 5 min was evaluated in rat kidney as Percent of injected dose per gram in the organ; settings: in vivo; in short: as §2
[10] = organism: Rattus norvegicus; assay: The distribution of the 131 I-labeled compound at 30 min was evaluated in rat heart as Percent of injected dose in the total organ; settings: in vivo, 0.5 h; in short: as §2
[11] = organism: Rattus norvegicus; assay: The distribution of the 131 I-labeled compound at 5 min was evaluated in rat brain as Percent of injected dose per gram in the organ; settings: in vivo; in short: as §2
[12] = organism: Rattus norvegicus; assay: Ratio of distribution of the [131I]-labeled compound at 5 min in rat lung over uptake in blood; settings: other tissue; in short: as §1
[13] = organism: Rattus norvegicus; assay: The distribution of the 131 I-labeled compound at 5 min was evaluated in rat liver as Percent of injected dose per gram in the organ; settings: in vivo; in short: as §2
[14] = organism: Rattus norvegicus; assay: Ratio of distribution of the [131I]-labeled compound at 30 min in rat lung over uptake in blood; settings: other tissue, 0.5 h; in short: as §1
[15] = organism: Rattus norvegicus; assay: The distribution of the 131 I-labeled compound at 30 min was evaluated in rat lung as Percent of injected dose per gram in the organ; settings: in vivo, 0.5 h; in short: as §2
[16] = organism: Rattus norvegicus; assay: Ratio of distribution of the [131I]-labeled compound at 30 min in rat liver over uptake in blood; settings: other tissue, 0.5 h; in short: as §1
[17] = organism: Rattus norvegicus; assay: Ratio of distribution of the [131I]-labeled compound at 30 min in rat heart over uptake in blood; settings: other tissue, 0.5 h; in short: as §1
[18] = organism: Rattus norvegicus; assay: The distribution of the 131 I-labeled compound at 5 min was evaluated in rat blood as Percent of injected dose per gram in the organ; settings: in vivo; in short: as §2
[19] = organism: Rattus norvegicus; assay: Ratio of distribution of the [131I]-labeled compound at 30 min in rat brain over uptake in blood; settings: 0.5 h; in short: as §1
[20] = organism: Rattus norvegicus; assay: The distribution of the 131 I-labeled compound at 30 min was evaluated in rat kidney as Percent of injected dose per gram in the organ; settings: in vivo, 0.5 h; in short: as §2
[21] = organism: Rattus norvegicus; assay: The distribution of the 131 I-labeled compound at 5 min was evaluated in rat brain as Percent of injected dose in the total organ; settings: in vivo; in short: as §2
[22] = organism: Rattus norvegicus; assay: The distribution of the 131 I-labeled compound at 30 min was evaluated in rat kidney as Percent of injected dose in the total organ; settings: in vivo, 0.5 h; in short: as §2
[23] = organism: Rattus norvegicus; assay: The distribution of the 131 I-labeled compound at 30 min was evaluated in rat liver as Percent of injected dose in the total organ; settings: in vivo, 0.5 h; in short: as §2
[24] = organism: Rattus norvegicus; assay: The distribution of the 131 I-labeled compound at 5 min was evaluated in rat heart as Percent of injected dose in the total organ; settings: in vivo; in short: as §2
[25] = organism: Rattus norvegicus; assay: The distribution of the 131 I-labeled compound at 5 min was evaluated in rat kidney as Percent of injected dose in the total organ; settings: in vivo; in short: as §2
[26] = organism: Rattus norvegicus; assay: The distribution of the 131 I-labeled compound at 5 min was evaluated in rat liver as Percent of injected dose in the total organ; settings: in vivo; in short: as §2
[27] = organism: Rattus norvegicus; assay: The distribution of the 131 I-labeled compound at 30 min was evaluated in rat heart as Percent of injected dose per gram in the organ; settings: in vivo, 0.5 h; in short: as §2
[28] = organism: Rattus norvegicus; assay: The distribution of the 131 I-labeled compound at 5 min was evaluated in rat lung as Percent of injected dose per gram in the organ; settings: in vivo; in short: as §2
[29] = organism: Rattus norvegicus; assay: Ratio of distribution of the [131I]-labeled compound at 5 min in rat kidney over uptake in blood; settings: other tissue; in short: as §1
[30] = organism: Rattus norvegicus; assay: Ratio of distribution of the [131I]-labeled compound at 30 min in rat kidney over uptake in blood; settings: other tissue, 0.5 h; in short: as §1

| SMILES | Ratio [1] | Dose [2] | Dose [3] | Dose [4] | Ratio [5] | Dose [6] | Dose [7] | Ratio [8] | Dose [10] | Dose [11] | Ratio [12] | Dose [13] | Ratio [14] | Dose [15] | Ratio [16] | Ratio [17] | Dose [18] | Ratio [19] | Dose [21] | Dose [23] | also measured |
| --- | --- | --- | --- | --- | --- | --- | --- | --- | --- | --- | --- | --- | --- | --- | --- | --- | --- | --- | --- | --- | --- |
| CCN(CC)C(C)Cc1cc(OC)c(I)cc1OC (centres undefined) | 5.6 | 0.35% | 0.06% | 0.32% | 5 | 0.13% | 0.26% | 5.5 | 0.2% | 0.39% | 29 | 0.46% | 20 | 1.2% | 8.1 | 2.3 | 0.07% | 4.3 | 0.78% | 4.3% | Dose [9]: 0.69%; Dose [20]: 0.39%; Dose [22]: 1.1%; Dose [24]: 0.4%; Dose [25]: 1.8%; Dose [26]: 6%; Dose [27]: 0.14%; Dose [28]: 2% |
| CNC(C)Cc1cc(OC)c(I)cc1OC (centres undefined) | 4.1 | 0.93% | 0.28% | 1.8% | 6.6 | 0.62% | 1% | 5.4 | 0.32% | 0.57% | 42 | 0.76% | 11.4 | 3.2% | 6.4 | 1.9 | 0.14% | 2.2 | 0.97% | 11% | Dose [24]: 0.65%; Dose [26]: 5.3%; Dose [27]: 0.53%; Dose [28]: 5.9% |
| COc1cc(CC(C)NC(C)C)c(OC)cc1I (centres undefined) | 2.6 | 1.2% | 0.23% | 1.2% | 4.8 | 0.3% | 0.52% | 4.4 | 0.29% | 0.66% | 31 | 1.1% | 12 | 2.8% | 5.2 | 1.9 | 0.25% | 1.3 | 1.2% | 6% | Dose [24]: 0.79%; Dose [26]: 7.2%; Dose [27]: 0.44%; Dose [28]: 7.7% |
| COc1cc(CC(C)N(C)C)c(OC)cc1I (centres undefined) | 9 | 0.8% | 0.11% | 0.89% | 4 | 0.55% | 1.1% | 5.5 | 0.28% | 1.8% | 16 | 1.1% | 15 | 1.7% | 8.1 | 2.4 | 0.2% | 5 | 3.4% | 12% | Dose [9]: 2.4%; Ratio [29]: 5.5; Dose [20]: 0.9%; Dose [22]: 2.4%; Dose [24]: 1.1%; Dose [25]: 6.8%; Dose [26]: 16%; Dose [27]: 0.26%; Ratio [30]: 8.4; Dose [28]: 3.1% |
| COc1cc(CC(C)N(C)C(C)C)c(OC)cc1I (centres undefined) | 0.24 | 0.34% | 0.53% | 0.32% | 0.68 | 0.05% | 0.1% | 1.6 | 0.24% | 0.12% | 1.1 | 0.76% | 0.72 | 0.38% | 0.6 | 0.36 | 0.5% | 0.09 | 0.23% | 4.6% | Dose [9]: 0.53%; Ratio [29]: 1.1; Dose [20]: 0.38%; Dose [22]: 1.1%; Dose [24]: 0.39%; Dose [25]: 1.5%; Dose [26]: 10%; Dose [27]: 0.19%; Ratio [30]: 0.72; Dose [28]: 0.53% |
| COc1cc(CC(C)NCCCN(C)C)c(OC)cc1I (centres undefined) | 0.3 | 1.8% | 0.07% | 0.55% | 17 | 0.02% | 0.04% | 6 | 1.6% | 0.03% | 34 | 0.66% | 77 | 5.4% | 7.8 | 21 | 0.11% | 0.3 | 0.05% | 7.7% | Dose [9]: 2%; Ratio [29]: 16; Dose [20]: 2%; Dose [22]: 5.7%; Dose [24]: 1.9%; Dose [25]: 57%; Dose [26]: 11%; Dose [27]: 1.5%; Ratio [30]: 29; Dose [28]: 3.8% |
| COc1cc(CC(C)NCc2ccccc2)c(OC)cc1I (centres undefined) | 5.3 | 1.1% | 0.2% | 0.95% | 9.2 | 0.5% | 0.9% | 6 | 0.34% | 0.64% | 69 | 0.72% | 25 | 5% | 4.7 | 2.5 | 0.12% | 2.5 | 1.1% | 5.4% | Dose [24]: 0.77%; Dose [26]: 4%; Dose [27]: 0.5%; Dose [28]: 8.3% |
| CCCCCCNC(C)Cc1cc(OC)c(I)cc1OC (centres undefined) | 2.3 | 2.1% | 0.17% | 1.6% | 13 | 0.57% | 0.97% | 5.4 | 0.25% | 0.37% | 47 | 0.58% | 25 | 4.3% | 9.4 | 2.1 | 0.16% | 3.4 | 0.63% | 9.4% | Dose [24]: 1.5%; Dose [26]: 4.6%; Dose [27]: 0.36%; Dose [28]: 7.5% |
| COc1cc(CC(C)NN)c(OC)cc1I (centres undefined) | 1 | 0.46% | 0.17% | 0.29% | 1.9 | 0.08% | 0.14% | 3.6 | 0.15% | 0.37% | 2.4 | 1.3% | 1.5 | 0.26% | 1.7 | 7.1 | 0.36% | 0.5 | 0.72% | 5% | Dose [9]: 1.2%; Ratio [29]: 3.3; Dose [20]: 0.77%; Dose [22]: 1.5%; Dose [24]: 0.4%; Dose [25]: 2.2%; Dose [26]: 12%; Dose [27]: 1.2%; Ratio [30]: 4.5; Dose [28]: 0.87% |

— ChEMBL document CHEMBL1122702, “Radiohalogen-labeled imaging agents. 3. Compounds for measurement of brain blood flow by emission tomography” (J Med Chem, 1984)
